Source: ChEMBL document CHEMBL1949577, “Design, synthesis and biological evaluation of novel (E)-α-benzylsulfonyl chalcone derivatives as potential BRAF inhibitors” (Eur J Med Chem, 2012)

Key:
[1] = Inhibition of mouse full length GST-tagged B-Raf V600E mutant-mediated human MEK1 phosphorylation after 1 hr preincubation
[2] = target: Serine/threonine-protein kinase B-raf (Homo sapiens, UniProt P15056, V600E); test: Inhibition of B-Raf V600E mutant-mediated ERK phosphorylation in human WM266.4 cells by ELISA; type: cell-based
Method in brief: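 Phospho-ERK1/2 levels in WM266.4 melanoma cells were measured with an ELISA kit, run as the manufacturer instructs.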

[3] = Growth inhibition of human WM266.4 cells expressing B-Raf V600E mutant after 24 hrs by MTT assay; type: functional; conditions: WM 266-4, 24 h
Method in brief: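 MTT growth assay. Cells were plated, then returned to the incubator for 24 h to reattach before treatment. Compounds were made up at 20 mM in DMSO (stock), diluted in culture medium to […], and tested over 10 threefold serial dilutions. GI50 was reported from three separate experiments, or from two for some entries.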

Sequence of Serine/threonine-protein kinase B-raf (P15056 2-766 V600E limits assumed): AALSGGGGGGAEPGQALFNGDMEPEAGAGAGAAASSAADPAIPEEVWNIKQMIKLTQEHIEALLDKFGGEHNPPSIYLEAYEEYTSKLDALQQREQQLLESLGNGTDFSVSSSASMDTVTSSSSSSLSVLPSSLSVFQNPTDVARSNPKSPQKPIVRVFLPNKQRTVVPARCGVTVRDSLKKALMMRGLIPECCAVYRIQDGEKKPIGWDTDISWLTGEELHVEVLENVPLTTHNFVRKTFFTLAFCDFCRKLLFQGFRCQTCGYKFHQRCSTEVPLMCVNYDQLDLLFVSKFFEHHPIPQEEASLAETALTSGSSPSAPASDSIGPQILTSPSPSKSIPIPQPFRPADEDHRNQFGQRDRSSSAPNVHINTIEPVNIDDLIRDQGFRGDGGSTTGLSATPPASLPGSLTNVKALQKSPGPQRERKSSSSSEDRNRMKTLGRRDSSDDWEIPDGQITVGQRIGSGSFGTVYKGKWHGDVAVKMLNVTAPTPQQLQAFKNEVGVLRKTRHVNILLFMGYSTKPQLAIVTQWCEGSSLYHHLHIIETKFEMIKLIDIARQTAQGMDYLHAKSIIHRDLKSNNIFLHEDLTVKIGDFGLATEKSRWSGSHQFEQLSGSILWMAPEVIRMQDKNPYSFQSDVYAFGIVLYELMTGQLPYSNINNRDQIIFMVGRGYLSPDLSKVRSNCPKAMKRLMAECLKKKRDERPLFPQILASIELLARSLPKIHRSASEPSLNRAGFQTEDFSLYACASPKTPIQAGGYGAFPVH

Structure (SMILES)	IC50 [1] [µM]	IC50 [2] [µM]	GI50 [3] [µM]
O=C1c2ccccc2SC(c2cc(Br)ccc2O)N1c1ccc(C(F)(F)F)cc1 (centres undefined)	> 25		
O=c1cc(-c2ccc3c(c2)OCCO3)oc2cc(CCCN3CCCC3)cc(O)c12	10.6		
O=C(/C(=C\c1ccc([N+](=O)[O-])cc1)S(=O)(=O)Cc1ccccc1)c1ccc(Cl)cc1		1.23	
CNC(=O)c1cc(Oc2ccc(NC(=O)Nc3ccc(Cl)c(C(F)(F)F)c3)cc2)ccn1 [SORAFENIB]	0.06		8.3
O=C(/C(=C\c1ccc([N+](=O)[O-])cc1)S(=O)(=O)Cc1ccccc1)c1ccccc1		1.37	
O=C(/C(=C\c1ccc(F)cc1)S(=O)(=O)Cc1ccccc1)c1ccc(Cl)cc1		1.78	
Cc1ccc(N(Cc2cc(Cl)cc(Cl)c2O)CN(N=O)c2ccccc2)cc1	8.61		
Cc1ccc(N2C(=O)c3ccccc3SC2c2cc(Br)ccc2O)cc1 (centres undefined)	> 25		
